MBD2 DNA inh – MBD2-methylated oligo binding inhibition | inhibition, % at 4.4 µM | TR-FRET, MBD2 binding to methylated oligonucleotide | 0.31% of 370,000 active | Q9UBB5; in the data active means inhibition above about 13%
UHRF1 MBD2 ctr – human UHRF1 methylated DNA binding inhibitors; inhibition, % at 4.4 µM; UHRF1 binding to methylated oligo, TR-FRET; 0.75% of 370,000 active; AID 687016; Q96T88; in the data active means inhibition above about 21%;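 further: UHRF1 SRA domain binding a hemimethylated CpG hairpin DNA probe; 0% = median of test compound wells and 100% = reference inhibitor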
TDP2 inh – blocks human TDP2 phosphodiesterase activity. 0.34% of 370,000 active. recombinant TDP2, T5PNP hydrolysis, p-nitrophenol absorbance 415 nm. inhibition, % at 12.8 µM. O95551;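 active means inhibition above the mean of all tested compounds plus 3 SD, set per campaign, cut at about 25% in these data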;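 further: 0% = DMSO with enzyme and 100% = buffer with substrate but no TDP2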
Target sequence (O95551 whole entry, looked up): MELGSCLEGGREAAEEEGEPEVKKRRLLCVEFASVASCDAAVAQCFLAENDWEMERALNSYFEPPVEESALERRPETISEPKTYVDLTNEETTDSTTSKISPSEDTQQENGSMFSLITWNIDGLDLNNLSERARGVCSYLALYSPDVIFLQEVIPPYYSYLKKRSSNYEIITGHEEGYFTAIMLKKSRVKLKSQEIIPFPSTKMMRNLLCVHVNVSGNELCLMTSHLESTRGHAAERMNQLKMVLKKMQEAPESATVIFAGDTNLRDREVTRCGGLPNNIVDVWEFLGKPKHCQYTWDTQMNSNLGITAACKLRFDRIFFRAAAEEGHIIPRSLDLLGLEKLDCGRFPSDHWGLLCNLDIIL
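Assay system: Recombinant human TDP2 | Quantity: 120 nM TDP2 per well | Incubation: 2 h at 37 °C | Signal: Epi absorbance | Evaluation: Percent inhibition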
LEDGF integ inh – blocks HIV-1 LEDGF/p75-dependent DNA integration; TR-FRET IN-LEDGF/p75 DNA integration, Eu/Cy5; inhibition, % at 3.7 µM; 0.64% of 370,000 active;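 active means inhibition above the screen-wide mean plus 3 SD, cut at about 13% in these data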;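 further: signal is the Cy5 over europium emission ratio at 671 and 618 nm; 0% = plate median of compound wells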
IN multimer act – activates HIV-1 integrase multimerization in LEDGF counter-screen. shares compounds with LEDGF integ inh. TR-FRET HIV-1 integrase multimerization, biochemical. activation, % at 7.7 µM. 17% of 2,000 active. AID 1053131; in the data active means activation above about 8.9%
TRFRET interf – counter-screen for LEDGF/p75 integration inhibitors: TR-FRET optical interference. shares compounds with LEDGF integ inh. TR-FRET optical interference counterscreen, HIV-1 IN multimerization. inhibition, % at 7.7 µM. 2,000 tested, under 10 active. AID 1053135;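 active means inhibition above the mean over all tested compounds plus 3 SD, which no compound reached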;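 further: 0% = integrase with antibodies and DMSO and 100% = antibodies without integrase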
IN-LEDGF confirm – confirmation of HIV-1 LEDGF/p75-dependent integration inhibitors; TR-FRET LEDGF/p75-dependent HIV-1 integration, biochemical; shares compounds with LEDGF integ inh; inhibition, % at 3.7 µM; 36% of 2,000 active; in the data active means inhibition above about 14%
Active calls of the source: *; · = not tested or not shown. The list is not random: actives were taken first. Their share in the collection is about 1.6%.

SMILES	MBD2 DNA inh	UHRF1 MBD2 ctr	TDP2 inh	LEDGF integ inh	IN multimer act	TRFRET interf	IN-LEDGF confirm
O=C1N(Cc2ccccc2)c2ccccc2C12CCCc1sc(CCc3ccccc3)nc12 (configuration not stated)	-1.3	-6.5	-0.1	1.5	·	·	·
CC1=C(SCc2ccccc2)C(=O)c2ccccc2C1=O	-16.5	3.1	51.3*	24.4*	5.0	-18.1	43.9*
O=S1(=O)N[C@H](Cc2ccccc2)COc2cccc(N3CCCCC3)c21	7.4	22.5*	3.4	38.6*	-1.1	5.5	-0.5
CCCCNS(=O)(=O)/C=C/c1ccccc1CNC(=O)OC(C)(C)C	-6.3	12.8	4.8	3.1	·	·	·
CC(=O)C1=C(C)N(Cc2ccc(F)cc2)C(=S)NC1c1cccc(F)c1 (configuration not stated)	0.8	-1.0	-7.2	-0.7	·	·	·
O=C(O)/C=C/C(=O)N1Cc2cc3ccccc3nc2C1	9.8	8.1	-4.9	18.8*	0.2	-0.8	3.1
Cc1ccccc1C(=O)N[C@H](C(=O)N1CCC[C@H]1C(=O)NCCc1ccccc1Cl)C(C)C	2.1	-2.9	7.3	1.5	·	·	·
COc1ccc(NC(=O)CN(C)S(=O)(=O)c2ccc(Br)s2)cc1OC	6.2	1.4	-3.2	-1.8	·	·	·
O=Nc1ccccn1	-0.7	-3.5	-4.0	5.2	·	·	·
COc1ccc(Cn2cc(COC(=O)NCC(C)C)nn2)cc1	0.2	-1.4	3.3	-3.1	·	·	·
COc1ccc(C(=O)OCC(=O)NC2CCCCCC2)cc1OC	3.0	3.1	-1.9	-1.1	·	·	·
COC(=O)CCN1CCSCCS1(=O)=O	1.6	-1.7	-3.4	-1.9	·	·	·
Cc1cc(C)n(-c2nc3ccccc3nc2NCCc2ccccc2)n1	-0.5	1.8	0.3	20.9*	0.0	0.1	1.6
CCOC1=C2[C@@H](CN(S(=O)(=O)c3ccccc3C)[C@H]2c2ccc(Cl)cc2)[C@H]2C(=O)N(c3ccccc3)C(=O)[C@H]2C1	-3.6	-1.1	1.1	37.5*	0.6	-2.9	-9.0
C=CCSc1nc2sc3c(c2c(=O)n1-c1ccc(C)cc1)CCN(C)C3	2.9	1.7	15.1	34.0*	-1.4	5.0	-5.5
Cc1nc2ccccc2n2c(O)c(CC(=O)O)cc12	4.9	16.0	8.4	22.7*	6.8	-34.4	16.5*
O=C1COc2ccc(C(=O)c3ccccc3)cc2CN1	-6.0	-2.7	-6.9	50.0*	-2.1	10.7	0.7
COc1cc(C(=O)Nc2nc(C)cc(C)n2)cc(OC)c1OC	0.0	1.4	6.8	58.9*	0.0	0.2	-5.7
Cc1ccc(C2=CCN(C)C(=O)N2c2ccc([N+](=O)[O-])cc2)cc1	-0.3	-0.9	-1.0	-2.6	·	·	·
CC(c1ccccc1)N1C(=O)c2cccnc2C1=O (configuration not stated)	1.4	-2.7	4.4	4.2	·	·	·
O=C1NC(=O)C(c2ccccc2[N+](=O)[O-])=C1Nc1ccc(O)c(Cl)c1	-10.6	-4.0	17.8	25.8*	5.4	-19.3	1.2
O=C1CC(c2ccco2)CC(O)=C1C=Nc1cc(Cl)ccc1Cl (configuration not stated)	0.3	24.4*	2.2	20.8*	-0.4	2.2	21.4*
COc1ccccc1CNS(=O)(=O)c1cc(CN2C(=O)c3cccnc3C2=O)ccc1OC	-0.8	-2.7	13.0	0.9	·	·	·
COCCCn1cc(CN2CC(N3CCCC3)CS2(=O)=O)nn1 (configuration not stated)	5.3	9.7	-0.5	-1.7	·	·	·
Cc1ccc(C)c(OCc2cc(C(=O)N3CCNC(=O)C3)no2)c1	1.4	3.4	18.1	27.4*	-0.9	4.4	4.1
SMILES	MBD2 DNA inh	UHRF1 MBD2 ctr	TDP2 inh	LEDGF integ inh	IN multimer act	TRFRET interf	IN-LEDGF confirm
CC(=O)c1cccc(NC(=O)CN(C2CCCCC2)S(C)(=O)=O)c1	0.3	0.6	3.4	-1.1	·	·	·
COc1ccccc1NC(=O)COC(=O)CCS(=O)(=O)c1ccc(C)cc1	5.8	-1.6	5.6	2.2	·	·	·
C#CCN(CC=C)Cc1ccc(OC)cc1OC	0.6	0.5	7.3	-2.3	·	·	·
N#CC1=C(N)n2c(s/c(=C\c3ccco3)c2=O)=C(C#N)C1c1ccco1 (configuration not stated)	12.4	41.1*	-4.5	38.0*	18.0*	-91.0	66.5*
CSC1(SC2=NCCN2)SC2(NCCN2)S1	3.6	4.7	6.1	22.7*	-0.3	1.8	-0.9
Cn1nnc(NC(=S)NC(=O)/C=C/c2ccco2)n1	6.9	13.8	2.1	13.6*	6.3	-22.3	10.9
COc1ccc(Cc2nnc(NC(=O)c3ccc(C)cc3)s2)cc1OC	-0.1	2.5	-2.4	6.1	·	·	·
O=C1C=C(O)CC(c2ccco2)C1 (configuration not stated)	1.3	35.6*	-7.2	37.9*	1.5	-7.7	21.5*
CCCc1cnc(Nc2nc(C(N)Cc3ccc(OC)cc3)cs2)nc1 (configuration not stated)	5.5	0.5	-11.8	13.4*	-0.7	3.5	-7.7
CCCn1nnc(NC(=O)/C=C/c2ccco2)n1	-1.5	-1.8	9.2	5.8	·	·	·
COC(=O)[C@]12C[C@H](CC(=O)N3CCOCC3)C(=O)N(Cc3ccco3)C1=C[C@H](COCc1ccccc1)O[C@@H]2C	0.1	0.4	-5.6	2.1	·	·	·
CCn1c(=O)n(CC)c2cc(N3CCCC3)c(NC(=O)c3ccccc3F)cc21	1.6	3.0	10.8	1.9	·	·	·
COCCNC(=S)N1C[C@H]2CON(C)[C@H]2C[C@H]1c1ccccc1Br	-4.4	5.4	-16.2	2.9	·	·	·
O=C(N/N=C/C=C/c1ccco1)c1cnccn1	5.2	8.3	-11.4	26.3*	2.7	-13.5	20.4*
O=c1cc(N2CCN(c3cccc(C(F)(F)F)c3)CC2)[nH]c(=O)n1-c1ccccc1	-1.7	0.5	-6.2	2.3	·	·	·
CC(=O)c1ccccc1C(=O)NCc1cccnc1	-1.5	-0.4	-2.0	-0.5	·	·	·
CCOC(=O)[C@]12CCCC=C1N(CCCOC)C(=O)[C@@H]2CC(=O)N1CCN(C(=O)c2ccco2)CC1	-5.3	-0.3	8.3	2.1	·	·	·
Cc1c(F)cccc1NC(=O)CCCCCC1NC(=O)NC1C (configuration not stated)	5.3	-1.9	5.0	77.6*	-1.0	5.0	88.9*
O=S(=O)(c1ccc2c(c1)N(Cc1ccc(Cl)cc1)C1CCCN21)N1CCOCC1 (configuration not stated)	-2.9	8.0	-19.3	22.9*	-1.7	6.0	-1.8
Cc1ccc(S(=O)(=O)N2CCCC2c2cccc3[nH]cc(C)c23)cc1 (configuration not stated)	4.8	-1.7	-6.4	3.8	·	·	·
